# ARNT-TACC3 inh = disruptors of ARNT/TACC3 protein interaction, primary screen, biochemical, AlphaScreen, single concentration; AlphaScreen His-ARNT PAS-B/GST-TACC3 binding, luminescence; TACC3 fragment carries E629A point mutation; Transforming acidic coiled-coil-containing protein 3 (Homo sapiens), Q9Y6A5; inhibition, % at 9.99 µM; 390,000 tested, 0.66% active;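 active means mean inhibition of replicates at least 50% and at least half of replicates each reaching 50%; inconclusive means half or more replicates reach 50% but mean below 50%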;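 further: 0% = complete ARNT plus TACC3 wells and 100% = ARNT alone without TACC3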
# GRK2 inh = compounds blocking aptamer binding on GRK2 – biochemical, human GRK2, bead flow cytometry, HTS, primary screen | FAM-aptamer displacement from GRK2 | inhibition of aptamer binding, % at 10 µM | 330,000 tested, 0.59% active;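 active means inhibition of aptamer binding above 40%, roughly 3 SD of noise, on plates passing a quality check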;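 further: median bead fluorescence of bound FAM aptamer so fluorescent compounds give negative values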
# CAL PDZ FP-1 = untagged CAL PDZ binding inhibitors, primary screen, biochemical, fluorescence polarization, HTS; Golgi-associated PDZ and coiled-coil motif-containing protein (Homo sapiens), Q9HD26; inhibition, % at 24.9 µM; purified CAL PDZ, TMR-peptide fluorescence polarization, 1 h; 300,000 tested, 0.92% active;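 active means mean inhibition of at least 30% with at least half of replicates also reaching 30%; inconclusive means no clear call, values can overlap the other calls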;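 further: 0% = DMSO neutral control and 100% = excess unlabeled competitor peptide PRC23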
# CAL PDZ FP-2 = CAL PDZ peptide-binding inhibitors, primary screen, biochemical, fluorescence polarization, Cer-tagged CAL PDZ, HTS | Golgi-associated PDZ and coiled-coil motif-containing protein (Homo sapiens), Q9HD26 | purified CAL PDZ, TMR-peptide fluorescence polarization, 1 h | inhibition, % at 20 µM | 330,000 tested, 0.02% active | AID 504414, 2011;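 active means highest replicate inhibition of at least 40%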;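 further: plate controls were DMSO neutral control wells for no effect and unlabeled competitor peptide control wells for full effect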
#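 material = purified tagged CAL PDZ domain construct (CerCALP) | buffer or medium = sodium phosphate/NaCl buffer pH 7.4 with TCEP, IgG, Thesit | reagent = TMR-labelled reporter peptide T*-PRC34 bound in PDZ groove | incubation = 1 h room-temperature incubation prior to read | measured by = fluorescence polarization (mP) | evaluation = percent inhibition from loss of millipolarization | control set = unlabelled peptide and DMSO controls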
# Tn7 DDE FP = inhibitors of Tn7 peptide binding to fibrin DD(E), primary screen, biochemical, fluorescence polarization, human fibrin, Tn7 probe; Fibrinogen beta chain (Homo sapiens), P02675; FP displacement of FITC-Tn7 peptide from fibrin DD(E); 0% = median of compound wells per plate; inhibition, % at 8.3 µM; 370,000 tested, 0.13% active; AID 720508, 2013;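 active means inhibition above the mean of compounds falling within the control limits plus 3 SD of them, cut at about 14% in these data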;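 further: 0% = plate median of compound wells and 100% = 10 µM Aha-Tn7 peptide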
# Target sequence (P02675 whole entry, looked up): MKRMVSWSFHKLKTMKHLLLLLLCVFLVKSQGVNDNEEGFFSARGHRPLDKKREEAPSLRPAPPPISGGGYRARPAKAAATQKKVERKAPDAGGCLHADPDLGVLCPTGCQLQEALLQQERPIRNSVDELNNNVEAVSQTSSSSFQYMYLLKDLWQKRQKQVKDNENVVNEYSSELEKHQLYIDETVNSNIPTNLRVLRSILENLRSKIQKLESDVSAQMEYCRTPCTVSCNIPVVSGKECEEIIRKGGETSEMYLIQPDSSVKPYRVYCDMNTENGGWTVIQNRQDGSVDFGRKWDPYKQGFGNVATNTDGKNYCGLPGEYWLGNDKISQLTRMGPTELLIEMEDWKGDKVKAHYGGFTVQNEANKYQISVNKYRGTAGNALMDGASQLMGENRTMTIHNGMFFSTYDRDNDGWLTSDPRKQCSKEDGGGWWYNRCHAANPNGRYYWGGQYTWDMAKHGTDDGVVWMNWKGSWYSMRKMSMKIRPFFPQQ
#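 Measure: % inhibition scaled between sample-field median and high-control FP; Test system: human fibrin DD(E); Quantity: 2 µM final DD(E) protein; Doses: one dose, 8.3 µM nominal; Schedule: compound with protein 10 min, then 3 h after probe, room temperature; Detection: fluorescence polarization; Medium: Tris buffer with calcium and detergent, pH 7.8.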
# Tn6 DDE FP = inhibitors of Tn6 peptide binding to fibrin DD(E), primary screen, biochemical, fluorescence polarization, human fibrin, Tn6 probe; inhibition, % at 8.3 µM; Fibrinogen beta chain (Homo sapiens), P02675; Fibrin DD(E) TRITC-Tn6 fluorescence polarization displacement; 370,000 tested, 0.21% active; AID 720509, 2013;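 active means inhibition above a per-campaign cutoff: mean of compounds within control limits plus 3 SD, cut at about 15% in these data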;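 further: 0% = median of all compound wells on the plate and 100% = blocking peptide control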
# * = called active by the depositor; u = inconclusive; x = not tested or not shown; + = active, no number. This is a sample that favours compounds with a hit; in the whole collection about 1.8% have one here.
SMILES,ARNT-TACC3 inh,GRK2 inh,CAL PDZ FP-1,CAL PDZ FP-2,Tn7 DDE FP,Tn6 DDE FP
O=C1NC2(CCCCCC2)C(=O)N1Cc1ccccc1Br,-3,0,48*,0,1,2
NC(=S)N/N=C/c1ccccc1OC(=O)/C=C/c1ccccc1,34*,0,x,0,2,-7
COc1cc(OC)cc(C(=O)NCC2CCCN(C(=O)c3oc(C)cc3C)C2)c1 (stereo not given),-12,0,46*,-1,7,4
O=C(N/N=C/c1ccccc1O)C(=O)N1CCCCCC1,67*,0,2,0,-1,2
O=C(Oc1c(Cl)cc(Cl)c2cccnc12)N1CCOCC1,-3,0,-1,-1,2,3
CCc1ccccc1-c1cc(C(=O)OC)c2n(c1=O)CCC2,x,x,x,x,0,1
CN(C)C(=O)[C@H]1[C@H](CO)[C@H]2Cn3c(ccc(-c4ccccc4)c3=O)[C@H]2N1C(=O)c1ccccn1,6,x,x,x,x,x
O=C(Nc1ccc2ccccc2c1)c1ccccc1F,7,1,x,0,1,4
O=C(c1ccc(OC2CCN(C/C=C/c3ccccc3)CC2)cc1)N1CCCCC1,4,0,37*,13,4,1
CC(C)NC(=O)N(C)C[C@H]1Oc2ccc(NS(=O)(=O)c3cn(C)cn3)cc2CC(=O)N([C@H](C)CO)C[C@@H]1C,-3,x,x,x,x,x
CCCCN1CCc2c([nH]c3c(C)cccc23)C1=O,-3,3,72*,-1,5,-1
CCOCCCNC(=O)CCCC1=NS(=O)(=O)c2ccccc2N1,+,0,x,-3,-1,7
O=C1C(=O)c2ccccc2C(O)=C1CCCCl,37*,2,x,0,x,x
CCOC(=O)C1(C)Oc2ccccc2C(c2ccc(OC)cc2)=C1C(=O)OC (stereo not given),1,1,-1,0,7,6
Cc1cc(CN(C)C(=O)C2CCC(=O)N(CCc3ccccc3)C2)n[nH]1 (stereo not given),-2,0,35*,-2,4,-1
CC(C)C1C(C#N)=C(N)Oc2n[nH]c(-c3cccs3)c21 (stereo not given),-10,0,54*,-1,3,3
CCNc1nc(OC)nc(N(OC)S(=O)(=O)c2ccc(C)cc2)n1,-34,33,74*,x,8,-2
O=C(CSc1nnc(-c2cccnc2)n1C1CCCCC1)N1CCCC1,x,x,x,x,2,-5
O=C(O)c1cccc(Cn2c(Cl)c(/C=N/NC(=O)c3cc4ccccc4cc3O)sc2=O)c1,16,3,47*,x,10,-2
CCCCCN(C(=O)CCC(=O)OCc1ccccc1C(F)(F)F)c1c(N)n(CCCC)c(=O)[nH]c1=O,25,47*,1,0,-2,7
c1ccc(C(c2ccccc2)N2CCN(c3nc4ccccc4n4cnnc34)CC2)cc1,x,4,x,x,5,9
C[n+]1c(/C=C/c2ccc(O)cc2)ccc2ccccc21,6,0,-3,0,6,4
CCOc1ccc(/C=N/OCC(=O)Nc2cc(S(=O)(=O)N3CCOCC3)ccc2OC)cc1,-3,0,47*,x,-6,-7
COc1cccc(NC(=O)CN(C)CC(=O)Nc2ccc(Br)cc2)c1,-16,0,47*,-2,1,3
CCN(CC(=O)Nc1ccc(NC(C)=O)cc1)C(=O)CCCc1nc2ccccc2c(=O)[nH]1,0,1,-3,-2,1,3
SMILES,ARNT-TACC3 inh,GRK2 inh,CAL PDZ FP-1,CAL PDZ FP-2,Tn7 DDE FP,Tn6 DDE FP
CC1(C)CC(=O)C(C=NCCCO)=C(O)C1,21,0,0,-2,-5,3
CCC1CCCCN1CCCNC(=O)Cn1ncc2c([nH]c3ccc(C)cc32)c1=O (stereo not given),x,0,-3,4,x,x
C[C@@H]1CN([C@@H](C)CO)C(=O)c2cc(NS(=O)(=O)c3ccccc3)ccc2O[C@@H](C)CCCCO[C@H]1CN(C)C,-39,x,x,x,x,x
Cc1c(CCC(=O)O)c(=O)oc2c(C)c(OCc3cc4c(cc3Cl)OCO4)ccc12,-1,9,95*,-4,8,10
O=[N+]([O-])c1cnccc1Nc1ccc(Cl)cc1,6,0,75*,-1,6,-2
O=C(Nc1ccc(Nc2ccccc2)cc1)c1cc([N+](=O)[O-])ccc1Cl,2,0,46*,9,-4,6
O=C(N/N=C/c1cccc([N+](=O)[O-])c1)C1COc2ccccc2O1 (stereo not given),5,1,-4,-6,1,-1
CC(C)[C@H](NC(=O)c1ccc(Br)cc1)C(=O)NC1CCCCC1,-4,0,86*,0,-9,-8
CC(C)NC(=O)Nc1ccc2c(c1)C(=O)N([C@H](C)CO)C[C@@H](C)[C@H](CN(C)C(=O)Nc1ccccc1)OCCCC[C@@H](C)O2,12,x,x,x,x,x
Cc1ccccc1C(=O)NN1CCOCC1,-35,0,82*,0,1,-1
Cc1cc(C(=O)OCC(=O)NC2CCS(=O)(=O)C2)c2ccccc2n1 (stereo not given),-3,3,x,3,-1,8
Cc1ccc(CONC(=O)c2ccc([N+](=O)[O-])cc2)cc1,x,0,-6,0,0,-12
COc1cccc(NC(=O)CN2C(=O)NC3(CCc4ccccc43)C2=O)c1 (stereo not given),2,0,73*,-2,-2,7
COc1ccc(CN(C)C[C@@H]2Oc3ccc(NS(=O)(=O)c4ccc(OC)cc4)cc3C(=O)N([C@H](C)CO)C[C@@H]2C)cc1,-1,x,x,x,x,x
COC(=O)C1=C(C)NC(=O)NC1c1ccc2c(c1)OCO2 (stereo not given),-2,0,4,0,-1,-10
Cc1ccc(S(=O)(=O)CCC(=O)Nc2ccc(Br)cc2)cc1,-10,26,-3,0,0,-5
